Assay results from ChEMBL document CHEMBL1134951, “Substituted uracil derivatives as potent inhibitors of poly(ADP-ribose)polymerase-1 (PARP-1)” (Bioorg Med Chem Lett, 2002).
≈ marks a conversion by molar mass, not a printed value. Where “and” joins values, the source holds several entries; their conditions need not be identical. Equal values may be shown once.

Key:
[1] = target: T1, Poly [ADP-ribose] polymerase 1 (Homo sapiens, UniProt P09874); experiment: Inhibitory activity against human recombinant PARP-1
T1 sequence (P09874 whole entry): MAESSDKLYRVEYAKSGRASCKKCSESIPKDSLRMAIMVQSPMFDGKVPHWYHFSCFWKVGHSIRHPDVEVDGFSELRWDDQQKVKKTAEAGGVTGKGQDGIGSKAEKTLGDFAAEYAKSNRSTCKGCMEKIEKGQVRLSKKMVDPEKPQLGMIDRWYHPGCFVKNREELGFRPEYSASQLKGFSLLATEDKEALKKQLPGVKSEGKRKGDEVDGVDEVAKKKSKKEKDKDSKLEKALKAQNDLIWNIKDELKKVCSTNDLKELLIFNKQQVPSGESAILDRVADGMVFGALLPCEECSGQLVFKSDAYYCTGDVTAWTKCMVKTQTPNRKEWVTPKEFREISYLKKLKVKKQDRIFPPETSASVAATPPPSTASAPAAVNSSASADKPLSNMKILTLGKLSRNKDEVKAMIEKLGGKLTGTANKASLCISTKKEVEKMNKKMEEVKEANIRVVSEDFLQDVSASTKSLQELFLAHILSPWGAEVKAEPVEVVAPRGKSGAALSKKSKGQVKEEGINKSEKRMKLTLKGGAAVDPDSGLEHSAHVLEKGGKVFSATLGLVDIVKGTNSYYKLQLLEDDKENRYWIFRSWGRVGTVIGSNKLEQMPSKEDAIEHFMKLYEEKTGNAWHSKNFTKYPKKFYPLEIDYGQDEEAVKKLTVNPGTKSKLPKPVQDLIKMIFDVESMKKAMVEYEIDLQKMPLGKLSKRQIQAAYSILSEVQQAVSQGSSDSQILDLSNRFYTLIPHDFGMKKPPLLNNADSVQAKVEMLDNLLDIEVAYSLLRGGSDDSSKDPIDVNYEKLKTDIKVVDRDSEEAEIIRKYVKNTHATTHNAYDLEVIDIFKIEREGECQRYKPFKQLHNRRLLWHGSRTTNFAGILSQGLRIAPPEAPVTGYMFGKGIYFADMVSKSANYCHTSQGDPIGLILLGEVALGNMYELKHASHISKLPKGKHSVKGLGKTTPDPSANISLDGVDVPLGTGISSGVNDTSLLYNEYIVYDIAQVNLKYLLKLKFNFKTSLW

[2] = tested on: Rattus norvegicus; experiment: Volume at steady state distribution by administering the compound intravenously at a dose of 1 mg/kg in male wistar rat was determined; type: ADME, organism-based; design: dose 1 mg/kg, route intravenous; details: in vivo, iv
[3] = Half life was determined by administering the compound intravenously at a dose of 1 mg/kg in male wistar rat; type: ADME, organism-based; design: dose 1 mg/kg, route intravenous; details: in vivo, iv
[4] = Clearance was determined by administering the compound intravenously at a dose of 1 mg/kg in male wistar rat; type: ADME, organism-based; design: dose 1 mg/kg, route intravenous; details: in vivo, iv
[5] = Area under the curve was determined by administering the compound at a dose of 1 mg/kg intravenously in male wistar rat; type: ADME, organism-based; design: dose 1 mg/kg, route intravenous; details: in vivo, iv
[6] = target: T1, Poly [ADP-ribose] polymerase 1; experiment: Concentration required to inhibit human recombinant Poly (ADP-ribose) polymerase 1 was determined using dose-response inhibition
Outline: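 Purified recombinant human PARP-1 from a baculovirus (Bac-To-Bac) expression system. It ran 10 min at rt and was stopped with ice-cold 10% TCA. Precipitate was filtered, washed with ethanol and dried, then counted by scintillation. Read-out: IC50.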

[7] = Solubility in phosphate buffered saline (1% DMSO) at pH 6.5 (24 hr equilibration); type: physicochemical; details: buffer

SMILES	IC50 [1]	further results
O=C(CCCCCn1c2c(c(=O)[nH]c1=O)CSCC2)NCC(=O)N1CCN(c2ncccn2)CC1	0.25 µM	–
O=C(CCn1c2c(c(=O)[nH]c1=O)CCCC2)NCC(=O)c1ccccc1	0.45 µM	–
O=C(CCn1c2c(c(=O)[nH]c1=O)CCCC2)NCC(=O)N1CCN(c2ncccn2)CC1	0.09 µM	–
O=C(CCn1c2c(c(=O)[nH]c1=O)CSCC2)NCC(=O)N1CCN(c2ncccn2)CC1	–	Vss [2]: 0.31 L/kg; half-life [3]: 12 min; clearance [4]: 2.01 L/h/kg; AUC [5]: 0.52 µg·h/mL
O=C(CCn1c2c(c(=O)[nH]c1=O)CSCC2)NCC(=O)c1cccc(-c2ccccc2)c1	0.07 µM	–
O=C(CCn1c2c(c(=O)[nH]c1=O)CSCC2)NCC(=O)c1ccc(-c2cccnc2)cc1	0.012 µM	–
O=C(CCn1c2c(c(=O)[nH]c1=O)CSCC2)NCC(=O)c1ccc(Oc2ccccc2)cc1	0.03 µM	–
O=C(CCn1c2c(c(=O)[nH]c1=O)CSCC2)NCC(=O)c1ccc(-c2cncnc2)cc1	0.025 µM	–
O=C(CCn1c2c(c(=O)[nH]c1=O)CSCC2)NCC(=O)N1CCN(c2cccnn2)CC1	0.02 µM	–
O=C(CCn1c2c(c(=O)[nH]c1=O)CSCC2)NCC(=O)N1CCN(c2ncncn2)CC1	0.05 µM	–
COc1ccc(N2CCN(C(=O)CNC(=O)CCn3c4c(c(=O)[nH]c3=O)CSCC4)CC2)cc1	0.02 µM and 0.025 µM	Vss [2]: 1.01 L/kg; half-life [3]: 12 min; clearance [4]: > 4.5 L/h/kg; AUC [5]: 0.16 µg·h/mL
O=C(CCn1c2c(c(=O)[nH]c1=O)CSCC2)NCC(=O)c1ccc(-c2ccccc2)cc1	0.02 µM	–
O=C(CCn1c2c(c(=O)[nH]c1=O)CSCC2)NCC(=O)N1CCN(c2cc(C(F)(F)F)ccn2)CC1	0.02 µM	Vss [2]: 0.42 L/kg; half-life [3]: 18 min; clearance [4]: 2.21 L/h/kg; AUC [5]: 0.45 µg·h/mL
Nc1cccc(-c2ccc(C(=O)CNC(=O)CCn3c4c(c(=O)[nH]c3=O)CSCC4)cc2)c1	0.02 µM	–
O=C(CCn1c2c(c(=O)[nH]c1=O)CSCC2)NCC(=O)c1ccc(-c2cccnn2)cc1	0.025 µM	Vss [2]: 0.27 L/kg; half-life [3]: 18 min; clearance [4]: 1.64 L/h/kg; AUC [5]: 0.61 µg·h/mL
O=C(CCn1c2c(c(=O)[nH]c1=O)CSCC2)NCC(=O)c1ccc(N2CCCC2)cc1	0.012 µM	–
O=C(CCn1c2c(c(=O)[nH]c1=O)CSCC2)NCC(=O)c1ccc(OC(=O)c2ccccc2)cc1	0.03 µM	–
O=C(CCn1c2c(c(=O)[nH]c1=O)CSCC2)NCC(=O)c1ccc(OC(F)F)cc1	0.03 µM	–
O=C(CCn1c2c(c(=O)[nH]c1=O)CSCC2)NCC(=O)N1CCN(c2ccncc2)CC1	0.04 µM	–
O=C(CCn1c2c(c(=O)[nH]c1=O)COCC2)NCC(=O)N1CCN(c2ncccn2)CC1	0.8 µM	–
CC(CC(=O)NCC(=O)c1ccc2ccccc2c1)n1c2c(c(=O)[nH]c1=O)CCCC2 (stereo not given)	> 5 µM	–

SMILES	IC50 [1]	further results
CN(CC(=O)c1ccc2ccccc2c1)C(=O)CCn1c2c(c(=O)[nH]c1=O)CCCC2	0.4 µM	–
O=C(CCn1c2c(c(=O)[nH]c1=O)CC=CCC2)NCC(=O)N1CCN(c2ncccn2)CC1	0.9 µM	–
O=C(CCn1c2c(c(=O)[nH]c1=O)CSCC2)NCC(=O)c1ccc(Cl)cc1	0.06 µM	–
O=C(Cn1c2c(c(=O)[nH]c1=O)CSCC2)NCCC(=O)N1CCN(c2ncccn2)CC1	0.06 µM	–
COc1ccc(-c2ccc(C(=O)CNC(=O)CCn3c4c(c(=O)[nH]c3=O)CSCC4)cc2)cc1	0.015 µM	–
O=C(CCn1c2c(c(=O)[nH]c1=O)CSCC2)NCC(=O)c1ccc(-c2ccncc2)cc1	0.015 µM	–
O=C(CCn1c2c(c(=O)[nH]c1=O)CSCC2)NCC(=O)c1ccc(Br)cc1	0.015 µM	–
O=C(CCn1c2c(c(=O)[nH]c1=O)CCCC2)NCC(=O)N1CCN(c2ccccc2)CC1	0.2 µM	–
O=C(CCn1c2c(c(=O)[nH]c1=O)CSCC2)NCC(=O)c1cccc(Br)c1	0.07 µM	–
O=C(CCn1c2c(c(=O)[nH]c1=O)CCCCC2)NCC(=O)N1CCN(c2ncccn2)CC1	0.9 µM	–
C=CCCc1c(CC=C)c(=O)[nH]c(=O)n1CCC(=O)NCC(=O)N1CCN(c2ncccn2)CC1	> 5 µM	–
O=C(CCn1c2c(c(=O)[nH]c1=O)CSCC2)NCC(=O)N1CCN(c2ccccc2)CC1	–	IC50 [6]: 0.03 µM; Vss [2]: 1.39 L/kg; half-life [3]: 24 min; Solubility [7]: 0.33 mg/mL (≈ 721 µM); clearance [4]: 4.33 L/h/kg; AUC [5]: 0.23 µg·h/mL
Nc1cccnc1N1CCN(C(=O)CNC(=O)CCn2c3c(c(=O)[nH]c2=O)CSCC3)CC1	0.07 µM	–
O=C(CCn1c2c(c(=O)[nH]c1=O)CSCC2)NCC(=O)N1CCN(c2ncccc2C(F)(F)F)CC1	0.04 µM	clearance [4]: 4.3 L/h/kg; AUC [5]: 0.23 µg·h/mL
O=C(CCn1c2c(c(=O)[nH]c1=O)CCCC2)NCC(=O)c1ccc(Br)cc1	0.08 µM	–
O=C(CCn1c2c(c(=O)[nH]c1=O)CSCC2)NCC(=O)N1CCN(c2ccccn2)CC1	0.035 µM	Vss [2]: 1.19 L/kg; half-life [3]: 72 min; clearance [4]: 3.11 L/h/kg; AUC [5]: 0.32 µg·h/mL
O=C(CCn1c2c(c(=O)[nH]c1=O)CCCC2)NCC(=O)c1ccc2ccccc2c1	–	Vss [2]: 0.5 L/kg; half-life [3]: 42 min; clearance [4]: 1.7 L/h/kg; AUC [5]: 0.6 µg·h/mL
O=C(Cn1c2c(c(=O)[nH]c1=O)CSCC2)NCC(=O)N1CCN(c2ncccn2)CC1	0.15 µM	–
COc1ccc(C(=O)CNC(=O)CCn2c3c(c(=O)[nH]c2=O)CSCC3)cc1	0.025 µM	–
COc1ccc(C(=O)CNC(=O)CCn2c3c(c(=O)[nH]c2=O)CCCC3)cc1	0.3 µM	–
